This is an account of results in ChEMBL document CHEMBL2176901, “Pyrrolo[3,4-h]quinolinones a new class of photochemotherapeutic agents” (Bioorg Med Chem, 2011).

The source made the active and inactive calls. No cut-off for these calls is given here.

The test system of data set [1] is MCF7. The experiment in a line: Phototoxicity in 2.5 J/cm'2 UV-A irradiated human MCF7 cells after 72 hrs by MTT assay. The format is functional, cell-based. The following applies: MCF7, light or radiation study. An outline of the steps:
(§1)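 HL-60 and Jurkat (8×10³/well, RPMI-1640) and MCF-7, LoVo, NCTC-2544 (5×10³/well; DMEM or Ham's F12) preincubated 18 h at 37 °C, 5% CO₂. Compound in DMSO diluted in HBSS pH 7.2, 30 min at 37 °C, then UV-A at 2.5 or 3.75 J/cm². Medium replaced, 72 h incubation, MTT read-out. IC50 as mean ± SEM of three experiments.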
On the technique in general: Tetrazolium assays rely on reduction of a dye to a coloured formazan, in cell work by metabolically active cells.

Data set [2] in a line: Phototoxicity in 3.75 J/cm'2 UV-A irradiated human NCTC-2544 cells after 72 hrs by MTT assay. The following applies: NCTC-2544, light or radiation study. The format is functional, cell-based. An outline of the steps:
(§2)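 Seeded at 5 × 10³ cells/well with 10% FBS: MCF-7 and NCTC-2544 in DMEM, LoVo in Ham's F12. Pre-incubated 18 h at 37 °C, 5% CO2. Compound (DMSO stock diluted in HBSS pH 7.2) was applied for 30 min at 37 °C, then UV-A irradiation (mainly 365 nm, 4.0 mW/cm²). Medium was restored for 72 h before MTT. IC50 is the mean ± SEM of three experiences.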

The test system of data set [3] is Jurkat. The experiment in a line: Phototoxicity in 2.5 J/cm'2 UV-A irradiated human Jurkat cells after 72 hrs by MTT assay. Format: functional, cell-based. Particulars: light or radiation study. An outline of the steps: as §1
Data set [4] concerns HL-60. The experiment in a line: Phototoxicity in 3.75 J/cm'2 UV-A irradiated human HL60 cells after 72 hrs by MTT assay. The format is functional, cell-based. Particulars: HL-60, light or radiation study. An outline of the steps: as §1
In data set [5] the test system is LoVo. The experiment in a line: Phototoxicity in 3.75 J/cm'2 UV-A irradiated human LoVo cells after 72 hrs by MTT assay. The format is functional, cell-based. Particulars: light or radiation study. An outline of the steps: as §2
For data set [6], the system named is HL-60. The experiment in a line: Phototoxicity in 2.5 J/cm'2 UV-A irradiated human HL60 cells after 72 hrs by MTT assay. Format: functional, cell-based. Particulars: HL-60, light or radiation study. An outline of the steps: as §1
Data set [7] in a line: Photodegradation of the compound in DMSO assessed as formation of photoproducts at 20 uM at 1.3 to 14.3 J/cm'2 UV-A irradiation. Format: physicochemical. An outline of the steps: (§3)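 Compound solutions at 20 μM in DMSO exposed to increasing UV-A doses (HPW 125 lamps, mainly 365 nm, 4.0 mW cm⁻²). Absorption spectra recorded after each dose; isosbestic points noted.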
A short description of data set [8]: Phototoxicity in 2.5 J/cm'2 UV-A irradiated human NCTC-2544 cells after 72 hrs by MTT assay. Format: functional, cell-based. The following applies: NCTC-2544, light or radiation study. An outline of the steps:
as §1

In data set [9] the test system is LoVo. As to the kind of experiment: Phototoxicity in 2.5 J/cm'2 UV-A irradiated human LoVo cells after 72 hrs by MTT assay. The format is functional, cell-based. The following applies: light or radiation study. An outline of the steps: as §1
For data set [10], the system named is Jurkat. As to the kind of experiment: Phototoxicity in 3.75 J/cm'2 UV-A irradiated human Jurkat cells after 72 hrs by MTT assay. Format: functional, cell-based. The following applies: light or radiation study. An outline of the steps: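 Jurkat cells (8 × 10³/well) in RPMI-1640 with 10% FBS, held 18 h at 37 °C, 5% CO2. Compound stock in DMSO was diluted in HBSS pH 7.2 and added for 30 min at 37 °C. Cells were UV-A irradiated (lamp mainly 365 nm, 4.0 mW/cm²), then returned to medium for 72 h. MTT readout. IC50 is the mean ± SEM of three experiences.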

Data set [11] concerns MCF7. The experiment in a line: Phototoxicity in 3.75 J/cm'2 UV-A irradiated human MCF7 cells after 72 hrs by MTT assay. Particulars: MCF7, light or radiation study. Format: functional, cell-based. An outline of the steps: as §2
For data set [12], the system named is Jurkat. The experiment in a line: Induction of apoptosis in UV-A irradiated human Jurkat cells assessed as increase in number of damaged lysosomes at 5 to 10 uM by acridine orange-based flow cytometry. Format: functional, cell-based. An outline of the steps:
(§4)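 Lysosomal stability in Jurkat cells 6, 12 and 24 h after UV-A (2.5 J/cm²) with compound. Cells resuspended in RPMI-1640 with 1 µM acridine orange; flow cytometry, excitation 488 nm, emission in FL3. Mean ± SEM of three experiments.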
(In general: In flow cytometry, cells or beads pass a laser one at a time.)

In data set [13] the test system is Jurkat. The experiment in a line: Cell cycle arrest in UV-A irradiated human Jurkat cells assessed as accumulation at Sub G1 phase at 5 uM after 24 hrs by propidium iodide based flow cytometry (reference value: 0.1 %). Format: functional. An outline of the steps:
(§5)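 Exponentially growing Jurkat cells (5×10^5) irradiated with UV-A (365 nm lamp, 2.5 J/cm²) in presence of compound. After 24 h: fixed in ice-cold 70% ethanol, lysed with RNAse A, stained with PI (10 µg/ml), analysed by flow cytometry. Phases calculated on living cells; subG1 is hypodiploid DNA peak.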

In data set [14] the test system is Jurkat. As to the kind of experiment: Cell cycle arrest in UV-A irradiated human Jurkat cells assessed as accumulation at Sub G1 phase at 10 uM after 24 hrs by propidium iodide based flow cytometry (reference value: 0.1 %). The format is functional. An outline of the steps:
as §5

Data set [15] concerns Jurkat. The experiment in a line: Induction of lipid peroxidation in 2.5 J/cm'2 UV-A irradiated human Jurkat cells assessed as increase in TBARS formation after 24 hrs by thiobarbituric acid assay. The format is functional, cell-based. An outline of the steps: (§6)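 Lipid peroxidation measured as MDA–thiobarbituric acid adducts, with BHT added to samples; calibrated to a 1,1,3,3-tetraethoxypropane standard curve; protein by Peterson method.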

In data set [16] the test system is Nucleic Acid. As to the kind of experiment: Binding affinity to salmon testes DNA at 10 uM by fluorescence titration. The format is nucleic-acid assay. Particulars: Salmonidae. An outline of the steps:
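Fluorimetric titration of compound (10 μM) with increasing stDNA (0 to 100 μM) in 10 mM phosphate buffer pH 7.2; quenching of compound fluorescence monitored.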

Data set [17] has as its system Jurkat. The experiment in a line: Cell cycle arrest in UV-A irradiated human Jurkat cells assessed as accumulation at G2/M phase at 10 uM after 24 hrs by propidium iodide based flow cytometry (reference value: 10.3 %). Format: functional. An outline of the steps: as §5
Data set [18] relates to Jurkat. The experiment in a line: Cell cycle arrest in UV-A irradiated human Jurkat cells assessed as accumulation at G1 phase at 5 uM after 24 hrs by propidium iodide based flow cytometry (reference value: 64.4 %). Format: functional. An outline of the steps: as §5
In data set [19] the test system is Nucleic Acid. As to the kind of experiment: Binding affinity to salmon testes DNA at drug/DNA ratio of 0.03 by linear dichroism analysis. Format: nucleic-acid assay. The following applies: Salmonidae. An outline of the steps: (§7)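 Flow linear dichroism in 10 mM phosphate buffer pH 7.2. Samples oriented in a rotating cylindrical cuvette (0.14 cm path, 800 rpm) at several drug/DNA ratios.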

Data set [20] deals with Jurkat. As to the kind of experiment: Cell cycle arrest in UV-A irradiated human Jurkat cells assessed as accumulation at G1 phase at 10 uM after 24 hrs by propidium iodide based flow cytometry (reference value: 64.4 %). Format: functional. An outline of the steps: as §5
Data set [21] deals with Nucleic Acid. As to the kind of experiment: Binding affinity to salmon testes DNA at drug/DNA ratio of 0.01 by linear dichroism analysis. The format is nucleic-acid assay. Particulars: Salmonidae. An outline of the steps: as §7
In data set [22] the test system is Jurkat. The experiment in a line: Induction of apoptosis in UV-A irradiated human Jurkat cells assessed as loss of mitochondrial membrane potential after 6 hrs by cytofluorimetric analysis. Format: functional, cell-based. An outline of the steps:
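Jurkat cells 6, 12 and 24 h after UV-A (2.5 J/cm²) with compound, resuspended in HBSS with JC-1 (1 μg/ml). Green (FL1) and orange (FL2) fluorescence collected by flow cytometry, ≥10000 events; cells with monomeric JC-1 counted as collapsed potential. Mean ± SEM of three experiments.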

Data set [23] has as its system Jurkat. As to the kind of experiment: Cell cycle arrest in UV-A irradiated human Jurkat cells assessed as accumulation at S phase at 10 uM after 24 hrs by propidium iodide based flow cytometry (reference value: 25.3 %). The format is functional. An outline of the steps:
as §5

For data set [24], the system named is Nucleic Acid. The experiment in a line: Binding affinity to salmon testes DNA at drug/DNA ratio of 0.02 by linear dichroism analysis. The format is nucleic-acid assay. The following applies: Salmonidae. An outline of the steps:
as §7

Data set [25] deals with Jurkat. The experiment in a line: Cell cycle arrest in UV-A irradiated human Jurkat cells assessed as accumulation at S phase at 5 uM after 24 hrs by propidium iodide based flow cytometry (reference value: 25.3 %). Format: functional. An outline of the steps:
as §5

Data set [26] deals with Jurkat. The experiment in a line: Induction of apoptosis in UV-A irradiated human Jurkat cells assessed as increase in number of damaged lysosomes after 6 to 24 hrs by acridine orange- based flow cytometry. The format is functional, cell-based. An outline of the steps: as §4
The subject of data set [27] is Jurkat. The experiment in a line: Cell cycle arrest in UV-A irradiated human Jurkat cells assessed as accumulation at G2/M phase at 5 uM after 24 hrs by propidium iodide based flow cytometry (reference value: 10.3 %). Format: functional. An outline of the steps: as §5
Data set [28] concerns Jurkat. The experiment in a line: Induction of lipid peroxidation in 3.75 J/cm'2 UV-A irradiated human Jurkat cells assessed as increase in TBARS formation after 24 hrs by thiobarbituric acid assay. Format: functional, cell-based. An outline of the steps: as §6
Data set [29] is described as follows: Photodegradation of the compound in DMSO assessed as formation of photoproducts at 20 uM at 1.3 to 15.2 J/cm'2 UV-A irradiation. The format is physicochemical. An outline of the steps:
as §3

In general, IC50 refers to the point on the concentration scale where inhibition reaches its midpoint. Low values mean greater potency in that assay, high ones weaker potency in that assay.

With `Cc1c2c(cn1Cc1ccccc1)CCc1cc(S(=O)(=O)c3ccccc3)c(=O)[nH]c1-2`, the IC50 in the data set with MCF7 [1] was greater than 20 µM; in [2], 14400 nM; in the data set on Jurkat [3] it was 13000 nM; with HL-60 [4], 2500 nM; in the data set on LoVo [5], greater than 20000 nM; in the data set with HL-60 [6], 4000 nM. The concentration for half-maximal inhibition (IC50) is greater than 20 µM in data set [8], greater than 20 µM with LoVo [9], 3000 nM with Jurkat [10] and 7700 nM in the data set on MCF7 [11]. Moreover, the Stability entry in data set [7] is on record as “Unstable”.

Regarding `CCOC(=O)c1c2c(c(C)n1Cc1ccccc1)-c1[nH]c(=O)c(S(=O)(=O)c3ccccc3)cc1CC2`, the outcome in the data set with Jurkat [12], with Jurkat [22] and with Jurkat [26] was Active. Besides, the IC50 was determined as 3.3 µM in the data set with MCF7 [1]; 2500 nM in data set [2]; 2900 nM in the data set with Jurkat [3]; 800 nM with HL-60 [4]; 2300 nM in the data set with LoVo [5]; 1200 nM in the data set with HL-60 [6]. Also, the IC50 stood at 4 µM in data set [8], 4 µM in the data set on LoVo [9], 1900 nM in the data set with Jurkat [10] and 1400 nM in the data set with MCF7 [11]. The Activity in the data set on Jurkat [13] was 3.8%; in the data set on Jurkat [14], 12.5%; in the data set with Jurkat [15], “Dose-dependent effect”; in the data set with Jurkat [17], 0.8%; with Jurkat [18], 53.8%; in the data set on Jurkat [20], 44.8%. In addition, the Activity was 54.4% in the data set on Jurkat [23], 41.8% in the data set on Jurkat [25], 4.4% in the data set with Jurkat [27] and “Dose-dependent effect” in the data set with Jurkat [28]. For the same molecule, the result in the data set on Nucleic Acid [16], with Nucleic Acid [19], with Nucleic Acid [21] and with Nucleic Acid [24] was inactive.

Take `COc1nc2c(cc1S(=O)(=O)c1ccccc1)CCc1cn(C)cc1-2`: the IC50 in the data set with MCF7 [1] turned out to be 2.5 µM; in [2], 1100 nM; in the data set with Jurkat [3], 1000 nM; in the data set with HL-60 [4], 900 nM; in the data set with LoVo [5], 900 nM; in the data set with HL-60 [6], 1600 nM. In addition, the IC50 in data set [8] was 4.9 µM; in the data set on LoVo [9], 1.9 µM; with Jurkat [10], 200 nM; in the data set on MCF7 [11] it was 2000 nM. For the same molecule, the Activity in the data set with Jurkat [13] was 4%; in the data set on Jurkat [14] it was 15.9%; in the data set with Jurkat [15], “Dose-dependent effect”; with Jurkat [17] it was 9.5%; in the data set on Jurkat [18] it was 49.6%; with Jurkat [20], 40.1%. Moreover, the Activity in the data set with Jurkat [23] was 50.4%; with Jurkat [25], 45.4%; with Jurkat [27] it was 5%; in the data set with Jurkat [28], “Dose-dependent effect”. The outcome in the data set on Nucleic Acid [16], with Nucleic Acid [19], in the data set on Nucleic Acid [21] and in the data set with Nucleic Acid [24] was inactive. The Stability result in data set [29] is reported as “Unstable”.
